# Test results reported in ChEMBL document CHEMBL4610005, “Discovery of a new class of PROTAC BRD4 degraders based on a dihydroquinazolinone derivative and lenalidomide/pomalidomide” (Bioorg Med Chem, 2020).
# Active and inactive are the calls of the source. The calls are words filed in the database; no cut-off is given here.
# How the values were obtained:
# [1] = biological target: T1, Bromodomain-containing protein 4 (Homo sapiens, UniProt O60885)
# [2] = biological target: T1, Bromodomain-containing protein 4; details: at 500 nM
# HL-60 = experiment: Antiproliferative activity against human HL60 cells assessed as reduction in cell viability at 2.5 uM incubated for 72 hrs by cell titer glo assay; type: functional, cell-based
# Procedure, shortened: (§1)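 Cells seeded and held 24 h at 37 °C, 5% CO2, then exposed to compound at a single 2.5 μM for 72 h under the same conditions. Viability was read by CellTiter-Glo luminescence after 10 min shaking and 2 min signal stabilisation at room temperature. Percent inhibition is the mean of three independent experiments.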
# Raji = experiment: Antiproliferative activity against human Raji cells assessed as reduction in cell viability at 2.5 uM incubated for 72 hrs by cell titer glo assay; type: functional, cell-based
# Procedure, shortened: as §1
# THP-1 [3] = experiment: Antiproliferative activity against human THP1 cells assessed as reduction in cell viability at 2.5 uM incubated for 72 hrs by cell titer glo assay; type: functional, cell-based
# Procedure, shortened: as §1
# [4] = biological target: T1, Bromodomain-containing protein 4; remark: listed apart in the source
# THP-1 [5] = experiment: Antiproliferative activity against human THP1 cells assessed as reduction in cell viability incubated for 72 hrs by cell titer glo assay; type: functional, cell-based; details: THP-1, 72 h
# Procedure, shortened: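 THP-1 cells were seeded and held 24 h at 37 °C, 5% CO2, then given serially diluted compound in medium for 72 h. Proliferation was read by CellTiter-Glo luminescence. IC50 was fitted from the dose-response and reported as mean ± SD of three independent assays.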
# [6] = biological target: T2, Protein cereblon/Bromodomain-containing protein 4 (Homo sapiens) (UniProt O60885+Q96SW2); experiment: Protac activity at CRBN/BRD4 in human THP1 cells assessed as increase in BRD4 degradation at 3 uM incubated for 3 hrs by Western blot analysis; type: cell-based; details: THP-1
# T2 sequence (Q96SW2 whole entry, looked up, other chains not shown): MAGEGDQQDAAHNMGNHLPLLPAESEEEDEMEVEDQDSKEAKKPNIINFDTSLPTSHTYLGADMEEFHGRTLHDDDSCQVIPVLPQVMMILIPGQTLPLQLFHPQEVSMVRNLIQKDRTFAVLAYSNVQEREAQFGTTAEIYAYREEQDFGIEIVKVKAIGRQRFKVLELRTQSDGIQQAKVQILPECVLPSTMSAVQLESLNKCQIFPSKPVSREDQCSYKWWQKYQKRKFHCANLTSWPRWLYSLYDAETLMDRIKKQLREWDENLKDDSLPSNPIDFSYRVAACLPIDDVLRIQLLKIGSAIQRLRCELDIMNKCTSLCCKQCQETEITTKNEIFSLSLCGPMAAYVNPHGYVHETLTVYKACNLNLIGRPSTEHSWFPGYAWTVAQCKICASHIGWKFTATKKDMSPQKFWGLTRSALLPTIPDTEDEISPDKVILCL
# Procedure, shortened: (§2)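 THP-1 cells were plated at 2×10^6 cells/well and treated for 3 h. Lysis was in RIPA buffer with protease inhibitors. 30 μg of lysate per lane was run on SDS-PAGE and blotted to PVDF. Membranes were probed with antibodies to BRD4 and c-Myc, with GAPDH as loading control.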
# [7] = biological target: T2, Protein cereblon/Bromodomain-containing protein 4 (Homo sapiens); experiment: Protac activity at CRBN/BRD4 in human THP1 cells assessed as decrease in c-Myc suppression at 1 uM incubated for 3 hrs by Western blot analysis; type: cell-based; details: THP-1
# Procedure, shortened: as §2
SMILES,IC50 [1],inhibition [2],inhibition (HL-60),inhibition (Raji),inhibition (THP-1 [3]),IC50 [4],IC50 (THP-1 [5]),Activity [6],Activity [7]
Cc1noc(C)c1-c1ccc2c(c1)C(c1ccccc1)N(CC(=O)NCCCCCCCC(=O)Nc1cccc3c1CN(C1CCC(=O)NC1=O)C3=O)C(=O)N2C (stereo unspecified),68.3 nM,96%,–,–,–,–,–,–,–
Cc1noc(C)c1-c1ccc2c(c1)C(c1ccccc1)N(Cc1cn(CCOCCOCC(=O)Nc3cccc4c3CN(C3CCC(=O)NC3=O)C4=O)nn1)C(=O)N2C (stereo unspecified),15.4 nM,100%,Active,Active,Active,–,–,–,–
Cc1noc(C)c1-c1ccc2c(c1)C(c1ccccc1)N(CC(=O)NCCCCCC(=O)Nc1cccc3c1CN(C1CCC(=O)NC1=O)C3=O)C(=O)N2C (stereo unspecified),99.1 nM,98%,–,–,–,–,–,–,–
Cc1noc(C)c1-c1ccc2c(c1)C(c1ccccc1)N(CCCCCCC(=O)Nc1cccc3c1CN(C1CCC(=O)NC1=O)C3=O)C(=O)N2C (stereo unspecified),118 nM,96%,–,–,–,–,–,–,–
Cc1noc(C)c1-c1ccc2c(c1)C(c1ccccc1)N(C)C(=O)N2 (stereo unspecified),–,–,–,–,–,44 nM,–,–,–
Cc1noc(C)c1-c1ccc2c(c1)C(c1ccccc1)N(CCCCC(=O)Nc1cccc3c1CN(C1CCC(=O)NC1=O)C3=O)C(=O)N2C (stereo unspecified),144 nM,90%,–,–,–,–,–,–,–
Cc1noc(C)c1-c1ccc2c(c1)C(c1ccccc1)NC(=O)N2C (stereo unspecified),46.4 nM,100%,Active,Active,Active,–,3260 nM,inactive,–
Cc1noc(C)c1-c1ccc2c(c1)C(c1ccccc1)N(CC(=O)NCCCC(=O)Nc1cccc3c1CN(C1CCC(=O)NC1=O)C3=O)C(=O)N2C (stereo unspecified),138 nM,89%,–,–,–,–,–,–,–
Cc1noc(C)c1-c1ccc2c(c1)C(c1ccccc1)N(Cc1cn(CCOCCOCC(=O)Nc3cccc4c3C(=O)N(C3CCC(=O)NC3=O)C4=O)nn1)C(=O)N2C (stereo unspecified),67.7 nM,93%,Active,Active,Active,–,1660 nM,–,–
Cc1sc2c(c1C)C(c1ccc(Cl)cc1)=N[C@@H](CC(=O)OC(C)(C)C)c1nnc(C)n1-2,–,–,Active,Active,Active,–,–,–,–
Cc1noc(C)c1-c1ccc2c(c1)C(c1ccccc1)N(CCCCCC(=O)Nc1cccc3c1CN(C1CCC(=O)NC1=O)C3=O)C(=O)N2C (stereo unspecified),135 nM,93%,–,–,–,–,–,–,–
Cc1noc(C)c1-c1ccc2c(c1)C(c1ccccc1)N(Cc1cn(CCOCC(=O)Nc3cccc4c3CN(C3CCC(=O)NC3=O)C4=O)nn1)C(=O)N2C (stereo unspecified),14.2 nM,99%,Active,Active,Active,–,1830 nM,–,–
Cc1noc(C)c1-c1ccc2c(c1)C(c1ccccc1)N(Cc1cn(CCOCC(=O)Nc3cccc4c3C(=O)N(C3CCC(=O)NC3=O)C4=O)nn1)C(=O)N2C (stereo unspecified),41.8 nM,99%,Active,Active,Active,–,810 nM,–,Active
Cc1noc(C)c1-c1ccc2c(c1)C(c1ccccc1)N(Cc1cn(CCOCCOCCOCC(=O)Nc3cccc4c3C(=O)N(C3CCC(=O)NC3=O)C4=O)nn1)C(=O)N2C (stereo unspecified),68.5 nM,86%,Active,Active,Active,–,1750 nM,–,–
Cc1noc(C)c1-c1ccc2c(c1)C(c1ccccc1)N(Cc1cn(CCOCCOCCOCCOCC(=O)Nc3cccc4c3CN(C3CCC(=O)NC3=O)C4=O)nn1)C(=O)N2C (stereo unspecified),22.6 nM,100%,Active,Active,Active,–,–,–,–
Cc1noc(C)c1-c1ccc2c(c1)C(c1ccccc1)N(Cc1cn(CCOCCOCCOCCOCC(=O)Nc3cccc4c3C(=O)N(C3CCC(=O)NC3=O)C4=O)nn1)C(=O)N2C (stereo unspecified),173 nM,60%,–,–,–,–,–,–,–
Cc1noc(C)c1-c1ccc2c(c1)C(c1ccccc1)N(Cc1cn(CCOCCOCCOCC(=O)Nc3cccc4c3CN(C3CCC(=O)NC3=O)C4=O)nn1)C(=O)N2C (stereo unspecified),22.1 nM,100%,Active,Active,Active,–,–,–,–
Cc1noc(C)c1-c1ccc2c(c1)C(c1ccccc1)N(CC(=O)NCCCCCCC(=O)Nc1cccc3c1CN(C1CCC(=O)NC1=O)C3=O)C(=O)N2C (stereo unspecified),80.6 nM,100%,–,–,–,–,–,–,–
Cc1noc(C)c1-c1ccc2c(c1)C(c1ccccc1)N(CC(=O)NCCC(=O)Nc1cccc3c1CN(C1CCC(=O)NC1=O)C3=O)C(=O)N2C (stereo unspecified),132 nM,94%,–,–,–,–,–,–,–
Cc1noc(C)c1-c1ccc2c(c1)C(c1ccccc1)N(CC(=O)NCCCCC(=O)Nc1cccc3c1CN(C1CCC(=O)NC1=O)C3=O)C(=O)N2C (stereo unspecified),134 nM,91%,–,–,–,–,–,–,–
